In ChEMBL document CHEMBL1141882, “Synthesis and biological testing of purine derivatives as potential ATP-competitive kinase inhibitors” (J Med Chem, 2005):

Assays:
[1] = biological target: Mitogen-activated protein kinase 1 (Homo sapiens) (UniProt P28482); assay: Inhibition of human Mitogen-activated protein kinase 2 at 30 uM
Outline: (§1)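 Kinase activity assayed with ATP at 100 µM, deliberately higher than usual assay ATP levels because the inhibitors are assumed ATP-competitive. Results are reported as percent inhibition of each kinase.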

[2] = biological target: Dual specificity mitogen-activated protein kinase kinase 1 (Homo sapiens) (UniProt Q02750); assay: Inhibition of human Mitogen activated protein kinase kinase 1 (MEK1) at 30 uM; outline: as §1
[3] = biological target: Ca2+/calmodulin-dependent protein kinase II (CaM kinase II) (Rattus norvegicus) (UniProt P11275+P08413+P15791+P11730); assay: Inhibition of rat Calcium/calmodulin-dependent protein kinase type II at 30 uM; format: protein assay; outline: as §1
[4] = biological target: Tyrosine-protein kinase Lck (Homo sapiens) (UniProt P06239); assay: Inhibition of human lymphocyte protein tyrosine kinase Lck at 30 uM; outline: as §1
[5] = biological target: RAC-alpha serine/threonine-protein kinase (Homo sapiens) (UniProt P31749); assay: Inhibition of human Protein kinase B alpha at 30 uM; outline: as §1
[6] = biological target: Glycogen synthase kinase-3 beta (Homo sapiens) (UniProt P49841); assay: Inhibition of human Glycogen synthase kinase-3 beta at 30 uM; outline: as §1
[7] = biological target: Mitogen-activated protein kinase 10 (Rattus norvegicus) (UniProt P49187); assay: Inhibition of rat c-Jun N-terminal kinase-3 at 30 uM; outline: as §1
[8] = biological target: Protein kinase C alpha type (Homo sapiens) (UniProt P17252); assay: Inhibition of human Protein kinase C alpha; set-up: concentration or dose not given beside the values; details: concentration not given here
[9] = biological target: Mitogen-activated protein kinase 8 (Homo sapiens) (UniProt P45983); assay: Inhibition of human c-Jun N-terminal kinase-1 alpha-1 at 30 uM; outline: as §1
[10] = biological target: Mitogen-activated protein kinase 14 (Homo sapiens) (UniProt Q16539); assay: Inhibition of human stress-activated protein kinase-2 alpha (p38 MAP-kinase) at 30 uM; outline: as §1
[11] = biological target: RAF proto-oncogene serine/threonine-protein kinase (Homo sapiens) (UniProt P04049); assay: Inhibition of human RAF proto-oncogene serine/threonine-protein kinase at 30 uM; outline: as §1
[12] = biological target: Rho-associated protein kinase 2 (Homo sapiens) (UniProt O75116); assay: Inhibition of human Rho-dependent protein kinase-II at 30 uM
[13] = biological target: Mitogen-activated protein kinase 9 (Homo sapiens) (UniProt P45984); assay: Inhibition of human c-Jun N-terminal kinase-2 alpha-2 at 30 uM; outline: as §1
[14] = biological target: cAMP-dependent protein kinase (PKA) (Homo sapiens) (UniProt P22694+P17612+P22612); assay: Inhibition of human cAMP-dependent protein kinase (PKA); format: protein assay; set-up: concentration or dose not given beside the values; details: concentration not given here

Mitogen-activated protein kinase 1 (Homo sapiens), sequence (P28482 whole entry): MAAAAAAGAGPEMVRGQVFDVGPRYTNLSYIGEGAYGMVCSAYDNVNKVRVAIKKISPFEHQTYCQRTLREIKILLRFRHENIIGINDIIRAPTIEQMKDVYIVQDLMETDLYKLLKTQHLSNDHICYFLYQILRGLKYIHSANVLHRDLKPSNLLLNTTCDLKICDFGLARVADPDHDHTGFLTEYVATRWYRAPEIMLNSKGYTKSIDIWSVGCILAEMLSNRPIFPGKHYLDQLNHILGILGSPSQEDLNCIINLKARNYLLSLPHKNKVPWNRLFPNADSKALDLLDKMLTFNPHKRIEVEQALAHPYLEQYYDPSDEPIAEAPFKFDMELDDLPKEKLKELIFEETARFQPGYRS
Mitogen-activated protein kinase 14 (Homo sapiens), sequence (Q16539 whole entry): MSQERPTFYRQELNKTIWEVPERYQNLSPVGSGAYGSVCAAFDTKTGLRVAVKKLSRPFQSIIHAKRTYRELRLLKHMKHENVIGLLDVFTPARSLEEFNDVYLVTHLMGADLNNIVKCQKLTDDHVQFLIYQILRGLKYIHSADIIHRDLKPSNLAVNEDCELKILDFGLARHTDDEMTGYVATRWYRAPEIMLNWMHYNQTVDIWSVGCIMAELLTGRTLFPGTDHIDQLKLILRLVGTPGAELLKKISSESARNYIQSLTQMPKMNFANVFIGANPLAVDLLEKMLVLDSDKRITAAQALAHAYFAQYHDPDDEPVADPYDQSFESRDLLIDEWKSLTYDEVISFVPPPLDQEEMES
Glycogen synthase kinase-3 beta (Homo sapiens), sequence (P49841 whole entry, looked up): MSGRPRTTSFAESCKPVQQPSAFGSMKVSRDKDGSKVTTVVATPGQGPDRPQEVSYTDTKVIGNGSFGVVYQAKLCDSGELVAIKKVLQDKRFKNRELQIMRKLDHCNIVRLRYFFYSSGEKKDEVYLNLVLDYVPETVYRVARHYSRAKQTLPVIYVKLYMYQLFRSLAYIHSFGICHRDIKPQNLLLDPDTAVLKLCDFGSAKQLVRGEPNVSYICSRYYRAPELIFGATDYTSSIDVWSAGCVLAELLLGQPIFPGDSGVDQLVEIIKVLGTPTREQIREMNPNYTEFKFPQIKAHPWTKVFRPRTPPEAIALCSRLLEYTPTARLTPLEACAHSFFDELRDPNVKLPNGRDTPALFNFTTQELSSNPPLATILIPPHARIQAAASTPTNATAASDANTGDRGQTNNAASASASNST
Mitogen-activated protein kinase 10 (Rattus norvegicus), sequence (P49187 whole entry): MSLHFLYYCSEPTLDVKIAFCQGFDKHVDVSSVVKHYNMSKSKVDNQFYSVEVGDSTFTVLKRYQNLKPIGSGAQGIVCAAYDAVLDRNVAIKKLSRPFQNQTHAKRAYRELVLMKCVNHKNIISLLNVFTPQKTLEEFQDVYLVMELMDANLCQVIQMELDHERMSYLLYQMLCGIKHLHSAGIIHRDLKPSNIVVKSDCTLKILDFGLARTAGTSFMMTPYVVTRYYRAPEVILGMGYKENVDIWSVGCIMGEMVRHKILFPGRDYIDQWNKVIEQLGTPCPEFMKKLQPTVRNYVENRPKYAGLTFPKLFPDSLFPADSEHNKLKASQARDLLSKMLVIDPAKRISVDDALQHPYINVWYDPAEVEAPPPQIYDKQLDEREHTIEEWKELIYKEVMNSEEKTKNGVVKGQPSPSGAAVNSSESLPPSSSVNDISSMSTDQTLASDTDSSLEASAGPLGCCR
Mitogen-activated protein kinase 9 (Homo sapiens), sequence (P45984 whole entry, looked up): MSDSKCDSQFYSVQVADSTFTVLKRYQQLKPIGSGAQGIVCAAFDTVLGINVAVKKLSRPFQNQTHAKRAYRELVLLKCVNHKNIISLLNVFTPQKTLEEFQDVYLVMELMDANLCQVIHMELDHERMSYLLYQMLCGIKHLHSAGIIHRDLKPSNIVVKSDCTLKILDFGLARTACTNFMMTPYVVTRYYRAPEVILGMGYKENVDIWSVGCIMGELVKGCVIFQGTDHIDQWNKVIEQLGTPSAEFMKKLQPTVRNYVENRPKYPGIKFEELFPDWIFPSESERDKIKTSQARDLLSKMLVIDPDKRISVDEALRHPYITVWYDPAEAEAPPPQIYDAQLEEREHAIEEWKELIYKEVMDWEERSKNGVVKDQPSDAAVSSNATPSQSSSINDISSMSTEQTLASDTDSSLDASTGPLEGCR
Dual specificity mitogen-activated protein kinase kinase 1 (Homo sapiens), sequence (Q02750 whole entry): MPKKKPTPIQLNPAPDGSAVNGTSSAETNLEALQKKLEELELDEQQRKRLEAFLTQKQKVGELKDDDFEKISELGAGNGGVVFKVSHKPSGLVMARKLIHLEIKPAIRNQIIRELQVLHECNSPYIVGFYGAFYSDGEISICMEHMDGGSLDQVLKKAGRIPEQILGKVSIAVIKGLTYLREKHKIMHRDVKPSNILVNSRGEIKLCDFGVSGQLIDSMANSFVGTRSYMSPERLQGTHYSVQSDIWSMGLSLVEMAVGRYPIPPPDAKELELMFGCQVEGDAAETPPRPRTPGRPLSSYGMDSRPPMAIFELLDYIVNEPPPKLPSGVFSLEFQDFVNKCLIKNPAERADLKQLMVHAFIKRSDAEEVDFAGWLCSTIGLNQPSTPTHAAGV
Tyrosine-protein kinase Lck (Homo sapiens), sequence (P06239 2-509 limits assumed): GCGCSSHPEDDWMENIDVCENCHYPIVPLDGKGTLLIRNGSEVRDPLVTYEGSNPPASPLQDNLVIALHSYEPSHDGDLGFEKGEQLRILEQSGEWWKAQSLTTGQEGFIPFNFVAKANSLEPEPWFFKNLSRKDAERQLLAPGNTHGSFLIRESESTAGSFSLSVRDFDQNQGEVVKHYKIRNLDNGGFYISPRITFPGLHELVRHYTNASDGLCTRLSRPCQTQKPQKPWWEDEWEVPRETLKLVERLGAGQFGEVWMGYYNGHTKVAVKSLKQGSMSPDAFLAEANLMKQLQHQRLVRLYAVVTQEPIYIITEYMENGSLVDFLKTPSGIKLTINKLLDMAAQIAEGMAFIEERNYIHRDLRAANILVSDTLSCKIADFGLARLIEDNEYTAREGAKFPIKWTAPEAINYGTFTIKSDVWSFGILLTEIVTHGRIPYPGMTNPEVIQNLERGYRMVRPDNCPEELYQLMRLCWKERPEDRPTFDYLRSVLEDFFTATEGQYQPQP
RAF proto-oncogene serine/threonine-protein kinase (Homo sapiens), sequence (P04049 whole entry): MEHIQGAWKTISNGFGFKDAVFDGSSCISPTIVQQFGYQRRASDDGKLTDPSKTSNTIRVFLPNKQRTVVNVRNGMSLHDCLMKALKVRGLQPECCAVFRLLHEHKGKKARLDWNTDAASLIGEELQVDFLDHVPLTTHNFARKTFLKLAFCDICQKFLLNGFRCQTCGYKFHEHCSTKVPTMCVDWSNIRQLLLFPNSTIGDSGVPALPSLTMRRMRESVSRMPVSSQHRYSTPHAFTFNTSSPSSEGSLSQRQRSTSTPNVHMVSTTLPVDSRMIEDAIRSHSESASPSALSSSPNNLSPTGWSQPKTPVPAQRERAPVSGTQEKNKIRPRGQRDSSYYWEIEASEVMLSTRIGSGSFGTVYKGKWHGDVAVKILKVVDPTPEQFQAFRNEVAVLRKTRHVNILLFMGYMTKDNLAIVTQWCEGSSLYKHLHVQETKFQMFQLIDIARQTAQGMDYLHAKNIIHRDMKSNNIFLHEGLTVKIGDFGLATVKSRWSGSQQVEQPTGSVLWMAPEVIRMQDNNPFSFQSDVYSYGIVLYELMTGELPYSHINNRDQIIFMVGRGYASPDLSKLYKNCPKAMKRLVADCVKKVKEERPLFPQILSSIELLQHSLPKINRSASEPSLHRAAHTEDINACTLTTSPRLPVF
Mitogen-activated protein kinase 8 (Homo sapiens), sequence (P45983 whole entry): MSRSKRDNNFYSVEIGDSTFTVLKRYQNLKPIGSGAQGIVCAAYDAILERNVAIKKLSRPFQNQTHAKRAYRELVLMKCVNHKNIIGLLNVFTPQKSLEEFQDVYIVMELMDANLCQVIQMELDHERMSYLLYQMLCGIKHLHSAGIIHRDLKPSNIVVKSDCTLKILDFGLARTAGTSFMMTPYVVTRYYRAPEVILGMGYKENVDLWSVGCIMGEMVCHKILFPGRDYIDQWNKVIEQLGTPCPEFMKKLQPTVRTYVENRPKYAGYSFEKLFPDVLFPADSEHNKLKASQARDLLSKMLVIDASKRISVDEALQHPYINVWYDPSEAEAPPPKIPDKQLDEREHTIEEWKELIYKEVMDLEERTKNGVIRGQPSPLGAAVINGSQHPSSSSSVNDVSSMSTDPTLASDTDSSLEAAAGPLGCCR

With `Nc1ncnc2ncn(Cc3ccc(F)cc3)c12` the inhibition [1] was 5%, the inhibition [2] was 8% and the inhibition [3] was 8%. The inhibition [4] was 0%, the inhibition [5] was 0% and the inhibition [6] was 0%. For the same compound, the inhibition [7] was 25%, the inhibition [8] was 14% and the inhibition [9] was 4%. For the same compound, the inhibition [10] was 8%, the inhibition [11] was 28% and the inhibition [12] was 6%. It also gave an inhibition [13] of 7% and an inhibition [14] of 7%.
For `CSc1ccc(-c2nc3c(Sc4ccc(F)cc4)ncnc3n2C)cc1`, the inhibition [1] was 0%, the inhibition [2] was 4% and the inhibition [3] was 7%. It also gave an inhibition [4] of 1%, an inhibition [5] of 0% and an inhibition [6] of 5%. For the same compound, the inhibition [7] was 3%, the inhibition [8] was 0% and the inhibition [9] was 3%. It also gave an inhibition [10] of 15%, an inhibition [11] of 1% and an inhibition [12] of 0%. It also gave an inhibition [13] of 5% and an inhibition [14] of 0%.
Work on `Fc1ccc(CSc2[nH]cnc3ncnc2-3)cc1` yielded an inhibition [1] of 5%, an inhibition [2] of 0% and an inhibition [3] of 3%. For the same compound, the inhibition [4] was 16%, the inhibition [5] was 6% and the inhibition [6] was 0%. It also gave an inhibition [7] of 12%, an inhibition [8] of 4% and an inhibition [9] of 0%. For the same compound, the inhibition [10] was 29%, the inhibition [11] was 47% and the inhibition [12] was 18%. The inhibition [13] was 0%.
Compound `Cn1cnc2c(SCc3ccc(F)cc3)ncnc21` has an inhibition [1] of 8%, an inhibition [2] of 7% and an inhibition [3] of 5%. The inhibition [4] was 5%, the inhibition [5] was 11% and the inhibition [6] was 14%. The inhibition [7] was 9%, the inhibition [8] was 12% and the inhibition [9] was 10%. For the same compound, the inhibition [10] was 21%, the inhibition [11] was 16% and the inhibition [12] was 6%. It also gave an inhibition [13] of 6% and an inhibition [14] of 0%.
`c1ccc(C[n+]2c[nH]c3ncncc32)cc1` gave an inhibition [1] of 7%, an inhibition [2] of 4% and an inhibition [3] of 7%. The inhibition [4] was 7%, the inhibition [5] was 9% and the inhibition [6] was 13%. It also gave an inhibition [7] of 13%, an inhibition [8] of 18% and an inhibition [9] of 0%. It also gave an inhibition [10] of 6%, an inhibition [11] of 10% and an inhibition [12] of 7%. The inhibition [13] was 4% and the inhibition [14] was 0%.
`Cn1cnc2c(Nc3ccccc3)ncnc21` was tested, and the inhibition [1] was 42%, the inhibition [2] was 4% and the inhibition [3] was 0%. It also gave an inhibition [4] of 18%, an inhibition [5] of 0% and an inhibition [6] of 26%. The inhibition [7] was 5%, the inhibition [8] was 2% and the inhibition [9] was 0%. The inhibition [10] was 0%, the inhibition [11] was 44% and the inhibition [12] was 0%. The inhibition [13] was 0% and the inhibition [14] was 0%.
With `Nc1ncnc2c1ncn2Cc1ccccc1` the inhibition [1] was 11%, the inhibition [2] was 7% and the inhibition [3] was 0%. It also gave an inhibition [4] of 19%, an inhibition [5] of 0% and an inhibition [6] of 7%. For the same compound, the inhibition [7] was 17%, the inhibition [8] was 2% and the inhibition [9] was 1%. The inhibition [10] was 7%, the inhibition [11] was 25% and the inhibition [12] was 5%. It also gave an inhibition [13] of 0% and an inhibition [14] of 1%.
`Cn1cnc2c(Sc3ccc(F)cc3)ncnc21` showed an inhibition [1] of 12%, an inhibition [2] of 6% and an inhibition [3] of 5%. The inhibition [4] was 2%, the inhibition [5] was 0% and the inhibition [6] was 0%. It also gave an inhibition [7] of 9%, an inhibition [8] of 7% and an inhibition [9] of 10%. The inhibition [10] was 38%, the inhibition [11] was 12% and the inhibition [12] was 6%. The inhibition [13] was 10% and the inhibition [14] was 1%.
In the case of `Nc1[nH]cnc2ncnc1-2`, the inhibition [1] is reported as 17%, the inhibition [2] is reported as 9% and the inhibition [3] is reported as 0%. For the same compound, the inhibition [4] was 19%, the inhibition [5] was 0% and the inhibition [6] was 0%. The inhibition [7] was 10%, the inhibition [8] was 6% and the inhibition [9] was 0%. The inhibition [10] was 7%, the inhibition [11] was 14% and the inhibition [12] was 28%. It also gave an inhibition [13] of 0% and an inhibition [14] of 14%.
Work on `Fc1ccc(Sc2[nH]cnc3nccc2-3)cc1` yielded an inhibition [1] of 2%, an inhibition [2] of 36% and an inhibition [3] of 3%. The inhibition [4] was 52%, the inhibition [5] was 0% and the inhibition [6] was 4%. It also gave an inhibition [7] of 5%, an inhibition [8] of 15% and an inhibition [9] of 2%. For the same compound, the inhibition [10] was 79%, the inhibition [11] was 43% and the inhibition [12] was 42%. For the same compound, the inhibition [13] was 6% and the inhibition [14] was 0%.
Work on `Fc1ccc(Sc2ncnc3[nH]cnc23)cc1` yielded an inhibition [1] of 12%, an inhibition [2] of 2% and an inhibition [3] of 0%. For the same compound, the inhibition [4] was 13%, the inhibition [5] was 0% and the inhibition [6] was 0%. The inhibition [7] was 8%, the inhibition [8] was 9% and the inhibition [9] was 0%. It also gave an inhibition [10] of 72%, an inhibition [11] of 29% and an inhibition [12] of 37%. For the same compound, the inhibition [13] was 1% and the inhibition [14] was 10%.
Work on `CSc1ccc(-c2nc3c(Sc4ccccc4)ncnc3n2C)cc1` yielded an inhibition [1] of 0%, an inhibition [2] of 4% and an inhibition [3] of 0%. For the same compound, the inhibition [4] was 0%, the inhibition [5] was 5% and the inhibition [6] was 3%. For the same compound, the inhibition [7] was 0%, the inhibition [8] was 0% and the inhibition [9] was 0%. The inhibition [10] was 11%, the inhibition [11] was 5% and the inhibition [12] was 0%. For the same compound, the inhibition [13] was 1% and the inhibition [14] was 0%.
Compound `Clc1ncnc2c1ncn2Cc1ccccc1` has an inhibition [1] of 0%, an inhibition [2] of 3% and an inhibition [3] of 7%. It also gave an inhibition [4] of 0%, an inhibition [5] of 0% and an inhibition [6] of 0%. The inhibition [7] was 16%, the inhibition [8] was 17% and the inhibition [9] was 0%. The inhibition [10] was 11%, the inhibition [11] was 4% and the inhibition [12] was 3%. The inhibition [13] was 0% and the inhibition [14] was 2%.
Compound `Fc1ccc(Sc2ncnc3c2ncn3Cc2ccccc2)cc1` has an inhibition [1] of 0%, an inhibition [2] of 4% and an inhibition [3] of 0%. The inhibition [4] was 16%, the inhibition [5] was 1% and the inhibition [6] was 0%. It also gave an inhibition [7] of 0%, an inhibition [8] of 0% and an inhibition [9] of 0%. For the same compound, the inhibition [10] was 64%, the inhibition [11] was 0% and the inhibition [12] was 5%. For the same compound, the inhibition [13] was 0% and the inhibition [14] was 0%.
`Cn1c(-c2ccccc2)nc2c(Sc3ccccc3)ncnc21` gave an inhibition [1] of 0%, an inhibition [2] of 4% and an inhibition [3] of 1%. For the same compound, the inhibition [4] was 5%, the inhibition [5] was 42% and the inhibition [6] was 0%. The inhibition [7] was 12%, the inhibition [8] was 13% and the inhibition [9] was 0%. For the same compound, the inhibition [10] was 44%, the inhibition [11] was 12% and the inhibition [12] was 1%. For the same compound, the inhibition [13] was 0% and the inhibition [14] was 3%.
For `Cn1cnc2c(/C=C/c3ccccc3)ncnc21`, the inhibition [1] was 0%, the inhibition [2] was 0% and the inhibition [3] was 4%. The inhibition [4] was 1%, the inhibition [5] was 0% and the inhibition [6] was 0%. For the same compound, the inhibition [7] was 8%, the inhibition [8] was 7% and the inhibition [9] was 0%. For the same compound, the inhibition [10] was 12%, the inhibition [11] was 8% and the inhibition [12] was 0%. It also gave an inhibition [13] of 0% and an inhibition [14] of 0%.
For `c1ccc(Sc2[nH]cnc3nccc2-3)cc1`, the inhibition [1] was 4%, the inhibition [2] was 41% and the inhibition [3] was 6%. For the same compound, the inhibition [4] was 56%, the inhibition [5] was 0% and the inhibition [6] was 11%. For the same compound, the inhibition [7] was 0%, the inhibition [8] was 23% and the inhibition [9] was 0%. It also gave an inhibition [10] of 56%, an inhibition [11] of 22% and an inhibition [12] of 36%. The inhibition [13] was 0% and the inhibition [14] was 0%.
Work on `Fc1ccc(Cn2cnc3c(Sc4ccc(F)cc4)ncnc32)cc1` yielded an inhibition [1] of 0%, an inhibition [2] of 3% and an inhibition [3] of 0%. For the same compound, the inhibition [4] was 16%, the inhibition [5] was 0% and the inhibition [6] was 8%. For the same compound, the inhibition [7] was 0%, the inhibition [8] was 0% and the inhibition [9] was 0%. For the same compound, the inhibition [10] was 27%, the inhibition [11] was 0% and the inhibition [12] was 0%. For the same compound, the inhibition [13] was 0% and the inhibition [14] was 0%.
`Fc1ccc(Cn2cnc3ncnc(Cl)c32)cc1` gave an inhibition [1] of 1%, an inhibition [2] of 4% and an inhibition [3] of 8%. The inhibition [4] was 0%, the inhibition [5] was 0% and the inhibition [6] was 0%. For the same compound, the inhibition [7] was 21%, the inhibition [8] was 13% and the inhibition [9] was 6%. It also gave an inhibition [10] of 17%, an inhibition [11] of 20% and an inhibition [12] of 7%. The inhibition [13] was 9% and the inhibition [14] was 0%.
In the case of `Fc1ccc(Cn2cnc3c(Cl)ncnc32)cc1`, the inhibition [1] is reported as 0%, the inhibition [2] is reported as 1% and the inhibition [3] is reported as 0%. It also gave an inhibition [4] of 0%, an inhibition [5] of 0% and an inhibition [6] of 8%. The inhibition [7] was 20%, the inhibition [8] was 14% and the inhibition [9] was 0%. The inhibition [10] was 10%, the inhibition [11] was 4% and the inhibition [12] was 0%. The inhibition [13] was 0% and the inhibition [14] was 0%.
